This note sets out measurements from ChEMBL document CHEMBL1158585, “Oploxynes A and B, polyacetylenes from the stems of Oplopanax elatus” (J Nat Prod, 2010).

Assay [1] concerns RAW264.7. In words: Cytotoxicity in mouse RAW264.7 cells. In kind it is cell-based.
Assay [2] relates to RAW264.7. In words: Antiinflammatory activity in lipopolysaccharide-induced mouse RAW264.7 cells assessed as inhibition of nitric oxide production after 20 to 24 hrs by Griess method. The format is functional, cell-based. A digest of the protocol:
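RAW264.7 cells seeded at 1 × 10⁵ cells/well and left 6 h to attach, then given phenol red-free medium with 1 µg/mL E. coli LPS (strain 055:B5), with or without compound, for 20-24 h. Compounds were serially diluted. Supernatant nitrite read by Griess reagent, absorbance at 540 nm, against a NaNO₂ standard curve. Control got 0.5% (v/v) DMSO. Triplicate wells.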
Background: The Griess reaction detects nitrite, a stable product of nitric oxide.

The subject of assay [3] is RAW264.7. In words: Antiinflammatory activity in lipopolysaccharide-induced mouse RAW264.7 cells assessed as inhibition of prostaglandin E2 production after 20 to 24 hrs. In kind it is functional, cell-based. A digest of the protocol: (§1)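 PGE₂ made from endogenous arachidonic acid was measured with a commercial PGE₂ parameter assay kit, following the manufacturer's protocol.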

The subject of assay [4] is RAW264.7. Briefly: Antiinflammatory activity in lipopolysaccharide-induced mouse RAW264.7 cells assessed as inhibition of prostaglandin E2 production at 8 uM after 24 hrs. The format is functional, cell-based. A digest of the protocol:
as §1

In assay [5] the test system is RAW264.7. In words: Antiinflammatory activity in lipopolysaccharide-induced mouse RAW264.7 cells assessed as inhibition of nitric oxide production at 8 uM after 24 hrs by Griess method. The format is functional, cell-based. A digest of the protocol:
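RAW264.7 cells seeded at 1 × 10⁵ cells/well and left 6 h to attach, then exposed to compound at 8 µM for 24 h in phenol red-free medium with 1 µg/mL E. coli LPS (strain 055:B5). Supernatant nitrite read by Griess reagent at 540 nm against a NaNO₂ standard curve. Control got 0.5% (v/v) DMSO. Triplicate wells.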

Calls of active or inactive are those of the source. No cut-off for these calls is given here.

For `C=CC(O)C#CC#C[C@@H](O)/C=C\CCCCCCC` (mixture of isomers), the values for the IC50 in the assay on RAW264.7 [1], in the assay on RAW264.7 [2] and with RAW264.7 [3] were 3.77 µM, 1280 nM and 1540 nM, respectively.

As to `CCCCCCC/C=C\[C@H](O)C#CC#C[C@@H](O)CC` [OPLOPANDIOL], the inhibition entry with RAW264.7 [4] and in the assay on RAW264.7 [5] was “Active” each time. The values for the IC50 with RAW264.7 [1], in the assay with RAW264.7 [2] and with RAW264.7 [3] were greater than 40 µM, 2720 nM and 2990 nM, respectively.

On to `CCCCCCC[C@@H]1O[C@@H]1[C@H](O)C#CC#C[C@@H](O)CC` [OPLOXYNE A], for which the inhibition result in the assay with RAW264.7 [4] and with RAW264.7 [5] was “Active” each time. Also, the results for the IC50 with RAW264.7 [1], in the assay on RAW264.7 [2] and in the assay with RAW264.7 [3] were greater than 40 µM, 1980 nM and 3080 nM, respectively.

As to `CCCCCCC[C@@H](OC)[C@H](O)[C@H](O)C#CC#C[C@@H](O)CC` [OPLOXYNE B], the IC50 with RAW264.7 [1] is greater than 40 µM; in the assay on RAW264.7 [2] it was greater than 40000 nM; with RAW264.7 [3], greater than 40000 nM.

As usually defined, the IC50 is the concentration that gives 50% inhibition.
